In ChEMBL document CHEMBL4689842, “EUbOPEN Chemogenomics Library wave 1” (2021):
“And” between values parts separate entries of the source, which are not always exact repeats. Identical values can stand only once.

Test system: U2OS
Test: Multiplex assay against U2OS
Type: toxicity, cell-based
Conditions: human
Summary of the method: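 Live cells were stained at seeding with Hoechst33342, BioTracker Green Microtubule Cytoskeleton Dye, MitoTracker Red and Annexin V Alexa Fluor 680, then imaged on a CQ1 microscope at 37°C and 5% CO2 after compound addition. CellPathfinder machine-learning gating split cells into Hoechst high-intensity objects or normal cells. Normal cells were split into healthy, pyknosed or fragmented nuclei, and pyknosed cells into mitotic or apoptotic. Tubulin, mitochondrial-mass and membrane-permeability phenotypes are per cents of healthy-nucleus cells.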

[1] = 12 h, 1 µM, compound concentration 1 uM, replicate 1
[2] = 12 h, 1 µM, compound concentration 1 uM, replicate 2
[3] = 12 h, 10 µM, compound concentration 10 uM, replicate 1
[4] = 12 h, 10 µM, compound concentration 10 uM, replicate 2
[5] = 24 h, 1 µM, compound concentration 1 uM, replicate 1
[6] = 24 h, 1 µM, compound concentration 1 uM, replicate 2
[7] = 24 h, 10 µM, compound concentration 10 uM, replicate 1
[8] = 24 h, 10 µM, compound concentration 10 uM, replicate 2
[9] = 48 h, 10 µM, compound concentration 10 uM, replicate 1
[10] = 48 h, 10 µM, compound concentration 10 uM, replicate 2

SMILES: COCC(=O)NC/C=C/c1ccc2ncnc(Nc3ccc(Oc4ccc(C)nc4)c(C)c3)c2c1 [CP-724714]
- Population Apoptotic (%) [1]: 40% and 33%
- Population Fragmented Nuclei (%) [1]: 7% and 4%
- Population Healthy Nuclei (%) [1]: 80% and 89%
- Population Hoechst High Intensity Objects (%) [1]: 3%
- Population Membrane Permeable-Phenotype (%) [1]: 42% and 18%
- Population Mitochondria Different-Phenotype (%) [1]: 29% and 18%
- Population Mitotic Cells (%) [1]: 60% and 66%
- Population Normal (%) [1]: 96%
- Population Pyknosed Nuclei (%) [1]: 11% and 6%
- Population Tubulin-Different-Phenotype (%) [1]: 18%
- Total Cell Count [1]: 178 and 153
- Population Fragmented Nuclei (%) [2]: 3% and 8%
- Population Healthy Nuclei (%) [2]: 82% and 87%
- Population Hoechst High Intensity Objects (%) [2]: 6% and 4%
- Population Membrane Permeable-Phenotype (%) [2]: 49% and 27%
- Population Mitochondria Different-Phenotype (%) [2]: 43% and 20%
- Population Mitotic Cells (%) [2]: 53% and 100%
- Population Normal (%) [2]: 93% and 95%
- Total Cell Count [2]: 95 and 141
- Population Apoptotic (%) [3]: 51%
- Population Fragmented Nuclei (%) [3]: 17%
- Population Healthy Nuclei (%) [3]: 62%
- Population Hoechst High Intensity Objects (%) [3]: 13%
- Population Membrane Permeable-Phenotype (%) [3]: 35%
- Population Mitochondria Different-Phenotype (%) [3]: 87%
- Population Mitotic Cells (%) [3]: 48%
- Population Normal (%) [3]: 86%
- Population Pyknosed Nuclei (%) [3]: 20%
- Total Cell Count [3]: 167
- Population Apoptotic (%) [4]: 80%
- Population Fragmented Nuclei (%) [4]: 18%
- Population Healthy Nuclei (%) [4]: 63%
- Population Hoechst High Intensity Objects (%) [4]: 11%
- Population Membrane Permeable-Phenotype (%) [4]: 37%
- Population Mitochondria Different-Phenotype (%) [4]: 94%
- Population Mitotic Cells (%) [4]: 20%
- Population Normal (%) [4]: 88%
- Population Pyknosed Nuclei (%) [4]: 18%
- Population Tubulin-Different-Phenotype (%) [4]: 100%
- Total Cell Count [4]: 62
- Population Apoptotic (%) [5]: 50% and 38%
- Population Fragmented Nuclei (%) [5]: 10% and 2%
- Population Healthy Nuclei (%) [5]: 71% and 90%
- Population Hoechst High Intensity Objects (%) [5]: 1% and 2%
- Population Mitotic Cells (%) [5]: 50% and 61%
- Population Normal (%) [5]: 98% and 97%
- Population Pyknosed Nuclei (%) [5]: 17%
- Total Cell Count [5]: 186 and 209
- Population Apoptotic (%) [6]: 62% and 36%
- Population Fragmented Nuclei (%) [6]: 8% and 3%
- Population Healthy Nuclei (%) [6]: 75% and 89%
- Population Hoechst High Intensity Objects (%) [6]: 3% and 7%
- Population Membrane Permeable-Phenotype (%) [6]: 40% and 20%
- Population Mitochondria Different-Phenotype (%) [6]: 53% and 26%
- Population Mitotic Cells (%) [6]: 37% and 63%
- Population Normal (%) [6]: 96% and 92%
- Population Pyknosed Nuclei (%) [6]: 15% and 6%
- Total Cell Count [6]: 106 and 180
- Population Apoptotic (%) [7]: 60%
- Population Fragmented Nuclei (%) [7]: 20%
- Population Healthy Nuclei (%) [7]: 45%
- Population Hoechst High Intensity Objects (%) [7]: 8%
- Population Membrane Permeable-Phenotype (%) [7]: 46%
- Population Mitochondria Different-Phenotype (%) [7]: 98%
- Population Mitotic Cells (%) [7]: 39%
- Population Normal (%) [7]: 91%
- Population Pyknosed Nuclei (%) [7]: 33%
- Population Tubulin-Different-Phenotype (%) [7]: 100%
- Total Cell Count [7]: 156
- Population Fragmented Nuclei (%) [8]: 16%
- Population Healthy Nuclei (%) [8]: 54%
- Population Hoechst High Intensity Objects (%) [8]: 11%
- Population Membrane Permeable-Phenotype (%) [8]: 51%
- Population Mitochondria Different-Phenotype (%) [8]: 96%
- Population Mitotic Cells (%) [8]: 40%
- Population Normal (%) [8]: 88%
- Population Pyknosed Nuclei (%) [8]: 28%
- Total Cell Count [8]: 60
- Population Apoptotic (%) [9]: 76%
- Population Fragmented Nuclei (%) [9]: 22%
- Population Healthy Nuclei (%) [9]: 44%
- Population Hoechst High Intensity Objects (%) [9]: 4%
- Population Membrane Permeable-Phenotype (%) [9]: 57%
- Population Mitochondria Different-Phenotype (%) [9]: 91%
- Population Mitotic Cells (%) [9]: 23%
- Population Normal (%) [9]: 95%
- Population Pyknosed Nuclei (%) [9]: 32%
- Population Tubulin-Different-Phenotype (%) [9]: 100%
- Total Cell Count [9]: 163
- Population Apoptotic (%) [10]: 45%
- Population Fragmented Nuclei (%) [10]: 14%
- Population Healthy Nuclei (%) [10]: 52%
- Population Hoechst High Intensity Objects (%) [10]: 14%
- Population Membrane Permeable-Phenotype (%) [10]: 84%
- Population Mitochondria Different-Phenotype (%) [10]: 96%
- Population Mitotic Cells (%) [10]: 55%
- Population Normal (%) [10]: 85%
- Total Cell Count [10]: 71

SMILES: COc1cc2ncnc(Nc3ccc(F)c(Cl)c3)c2cc1NC(=O)/C=C/CN1CCCCC1 [DACOMITINIB ANHYDROUS]
- Population Apoptotic (%) [1]: 5%
- Population Fragmented Nuclei (%) [1]: 6%
- Population Healthy Nuclei (%) [1]: 84%
- Population Hoechst High Intensity Objects (%) [1]: 6%
- Population Membrane Permeable-Phenotype (%) [1]: 72%
- Population Mitochondria Different-Phenotype (%) [1]: 3%
- Population Mitotic Cells (%) [1]: 94%
- Population Normal (%) [1]: 93%
- Population Pyknosed Nuclei (%) [1]: 8%
- Population Tubulin-Different-Phenotype (%) [1]: 45%
- Total Cell Count [1]: 197
- Population Apoptotic (%) [2]: 60%
- Population Fragmented Nuclei (%) [2]: 11%
- Population Hoechst High Intensity Objects (%) [2]: 8%
- Population Membrane Permeable-Phenotype (%) [2]: 24%
- Population Mitochondria Different-Phenotype (%) [2]: 32%
- Population Mitotic Cells (%) [2]: 40%
- Population Normal (%) [2]: 91%
- Population Pyknosed Nuclei (%) [2]: 4%
- Population Tubulin-Different-Phenotype (%) [2]: 69%
- Total Cell Count [2]: 127
- Population Apoptotic (%) [3]: 0%
- Population Fragmented Nuclei (%) [3]: 3%
- Population Healthy Nuclei (%) [3]: 92%
- Population Hoechst High Intensity Objects (%) [3]: 3%
- Population Membrane Permeable-Phenotype (%) [3]: 31%
- Population Mitochondria Different-Phenotype (%) [3]: 7%
- Population Mitotic Cells (%) [3]: 100%
- Population Normal (%) [3]: 96%
- Population Pyknosed Nuclei (%) [3]: 4%
- Population Tubulin-Different-Phenotype (%) [3]: 15%
- Total Cell Count [3]: 182
- Population Fragmented Nuclei (%) [4]: 14%
- Population Healthy Nuclei (%) [4]: 82%
- Population Hoechst High Intensity Objects (%) [4]: 10%
- Population Membrane Permeable-Phenotype (%) [4]: 10%
- Population Mitochondria Different-Phenotype (%) [4]: 17%
- Population Normal (%) [4]: 89%
- Population Pyknosed Nuclei (%) [4]: 2%
- Population Tubulin-Different-Phenotype (%) [4]: 18%
- Total Cell Count [4]: 118
- Population Apoptotic (%) [5]: 46%
- Population Fragmented Nuclei (%) [5]: 9%
- Population Healthy Nuclei (%) [5]: 81%
- Population Hoechst High Intensity Objects (%) [5]: 5%
- Population Membrane Permeable-Phenotype (%) [5]: 65%
- Population Mitochondria Different-Phenotype (%) [5]: 5%
- Population Mitotic Cells (%) [5]: 53%
- Population Normal (%) [5]: 94%
- Population Pyknosed Nuclei (%) [5]: 9%
- Population Tubulin-Different-Phenotype (%) [5]: 39%
- Total Cell Count [5]: 262
- Population Apoptotic (%) [6]: 75%
- Population Fragmented Nuclei (%) [6]: 14%
- Population Healthy Nuclei (%) [6]: 78%
- Population Membrane Permeable-Phenotype (%) [6]: 11%
- Population Mitochondria Different-Phenotype (%) [6]: 50%
- Population Mitotic Cells (%) [6]: 25%
- Population Pyknosed Nuclei (%) [6]: 7%
- Population Tubulin-Different-Phenotype (%) [6]: 58%
- Total Cell Count [6]: 158
- Population Apoptotic (%) [7]: 40%
- Population Fragmented Nuclei (%) [7]: 5%
- Population Healthy Nuclei (%) [7]: 86%
- Population Hoechst High Intensity Objects (%) [7]: 2%
- Population Membrane Permeable-Phenotype (%) [7]: 15%
- Population Mitochondria Different-Phenotype (%) [7]: 10%
- Population Mitotic Cells (%) [7]: 59%
- Population Normal (%) [7]: 97%
- Population Pyknosed Nuclei (%) [7]: 8%
- Population Tubulin-Different-Phenotype (%) [7]: 14%
- Total Cell Count [7]: 184
- Population Apoptotic (%) [8]: 50%
- Population Fragmented Nuclei (%) [8]: 6%
- Population Healthy Nuclei (%) [8]: 87%
- Population Hoechst High Intensity Objects (%) [8]: 9%
- Population Membrane Permeable-Phenotype (%) [8]: 18%
- Population Mitochondria Different-Phenotype (%) [8]: 24%
- Population Mitotic Cells (%) [8]: 50%
- Population Normal (%) [8]: 90%
- Population Pyknosed Nuclei (%) [8]: 5%
- Population Tubulin-Different-Phenotype (%) [8]: 22%
- Total Cell Count [8]: 114
